Screens from PubChem BioAssay.
MEKK3 PB1 HTS: modulators of MEKK3-MEK5 PB1 binding, primary screen, biochemical, wildtype MEKK3, multiplex bead flow cytometry, Alexa488-MEK5; Mitogen-activated protein kinase kinase kinase 3 (Homo sapiens), Q99759; bead-based flow cytometry, Alexa488-MEK5 binding to MEKK3; actives lie on both sides; 0 = blocked by unlabeled MEK5, 100 = vehicle; binding response (% of control), % at 10 µM; hit rate 1.4% among 290,000; AID 1529, 2009;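 active = binding response more than 3 SD above or below the average of its plate-row segment, actives on both sides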;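 also: Alexa488 bead fluorescence after subtracting the streptavidin-only scavenger bead signal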
Target sequence (Q99759 whole entry, looked up): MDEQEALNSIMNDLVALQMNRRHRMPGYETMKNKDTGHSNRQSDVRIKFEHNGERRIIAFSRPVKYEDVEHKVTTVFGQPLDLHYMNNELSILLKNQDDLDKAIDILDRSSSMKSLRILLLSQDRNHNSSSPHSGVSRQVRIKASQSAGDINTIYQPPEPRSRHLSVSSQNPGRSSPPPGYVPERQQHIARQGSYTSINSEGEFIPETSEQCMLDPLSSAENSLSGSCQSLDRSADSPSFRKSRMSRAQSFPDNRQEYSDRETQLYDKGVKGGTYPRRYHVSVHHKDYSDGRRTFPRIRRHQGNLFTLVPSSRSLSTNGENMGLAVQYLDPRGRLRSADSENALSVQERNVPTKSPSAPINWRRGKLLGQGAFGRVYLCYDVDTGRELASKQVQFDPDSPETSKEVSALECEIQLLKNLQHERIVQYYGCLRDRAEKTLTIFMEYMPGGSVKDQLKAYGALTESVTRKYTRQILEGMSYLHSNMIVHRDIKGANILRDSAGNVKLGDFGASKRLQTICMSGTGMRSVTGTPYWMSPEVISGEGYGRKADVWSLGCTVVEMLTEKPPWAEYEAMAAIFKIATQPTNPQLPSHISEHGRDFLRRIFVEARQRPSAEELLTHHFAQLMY
VIM-2 inh: VIM-2 metallo-beta-lactamase inhibitors, primary screen, biochemical, epi-absorbance readout, Pseudomonas aeruginosa enzyme; purified VIM-2, nitrocefin hydrolysis, epi-absorbance fluorescence; inhibition, % at 5.6 µM; hit rate 0.89% among 290,000; AID 1527, 2009;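 active = inhibition above the mean of all tested compounds plus 3 SD, cutoff set per screening run, cut at about 7.5% in these data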;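 also: red hydrolysis product quenches plate fluorescence so inhibitors raise well fluorescence; 0% = enzyme with DMSO and 100% = DMSO without enzyme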
MEKK2 WT-MEK5: modulators of MEK5 binding to wildtype MEKK2, primary screen, biochemical, multiplex bead flow cytometry, Alexa488-MEK5 | Alexa488-MEK5 binding to MEKK2 WT; actives lie on both sides | binding response (% of control), % at 10 µM | hit rate 1.1% among 290,000; in the data active = binding response below about 67% or above about 130%
IMP-1 inh: IMP-1 metallo-beta-lactamase inhibitors, primary screen, biochemical, epi-absorbance readout, Pseudomonas aeruginosa enzyme; metallo-beta-lactamase IMP-1 (Pseudomonas aeruginosa); AID 1556, 2009; purified IMP-1, nitrocefin hydrolysis, epi-absorbance fluorescence; hit rate 0.45% among 290,000; inhibition, % at 5.6 µM;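 active = inhibition above the mean plus 3 SD of all compounds in the same screening run, cut at about 4.5% in these data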;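 also: 0% = IMP-1 with DMSO and 100% = DMSO wells lacking enzyme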
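Test system: recombinant IMP-1 enzyme, purified / Medium: HEPES buffer pH 7.1 with ZnSO4 and Brij 35 / Doses: single dose, 5.6 µM / Times: 25 °C, 15 min preincubation, 25 min reaction / Detection: Epi-absorbance via hydrolysed-nitrocefin quenching of white-plate fluorescence, 480/530 nm, EDTA stop / Evaluation: percent inhibition from optical density relative to buffer-blank wells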
MEKK2mut PB1 HTS: MEK5 binding signal on mutant MEKK2 PB1, primary screen, biochemical, multiplex bead flow cytometry, Alexa488-MEK5; Alexa488-MEK5 binding to MEKK2 mutant; hit rate 0.35% among 290,000; percent response, % at 10 µM; AID 1530, 2009; in the data active = percent response above about 24%, passing the limit was not always enough
MEKK2wt confirm: modulators of MEK5 binding to wildtype MEKK2, confirmation, biochemical, single concentration, multiplex bead flow cytometry; shares compounds with MEKK3 PB1 HTS; Alexa488-MEK5 binding to MEKK2 WT; actives lie on both sides; AID 1892, 2009; hit rate 2.4% among 5,900; binding response (% of control), % at 10 µM; in the data active = binding response below about 16% or above about 210%; inactive = in between
MEKK2mut-MEK5: mutant MEKK2 PB1-MEK5 binding signal retest – biochemical, single concentration, multiplex bead flow cytometry, confirmation | shares compounds with MEKK3 PB1 HTS | Alexa488-MEK5 binding to MEKK2 mutant | percent response, % at 10 µM | hit rate 2% among 5,900; in the data active = percent response mostly above about 71%, no sharp cut-off; inactive = mostly below about 38%;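 also: higher means compound restores mutant binding toward wildtype level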
MEKK3 confirm: MEKK3 wild-type PB1 binding to MEK5, inhibitors, confirmation, biochemical, bead multiplex flow cytometry, single concentration, wildtype; shares compounds with MEKK3 PB1 HTS; Alexa488-MEK5 binding to MEKK3; active compounds read low; binding response (% of control), % at 10 µM; hit rate 1.8% among 5,900; AID 1894, 2009;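 active = binding response below 72% of control, or above a set upper limit, though filed actives all read lower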;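 also: 100% = DMSO only wells and 0% = binding blocked by excess unlabeled MEK5; lower values mean stronger disruption of MEK5 binding to MEKK3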
Active calls of the source: *; x = no result given; [ ] = remark or other dose. Most compounds without a hit are left out; they make up all but 3.4% or so of the library.

SMILES	MEKK3 PB1 HTS	VIM-2 inh	MEKK2 WT-MEK5	IMP-1 inh	MEKK2mut PB1 HTS	MEKK2wt confirm	MEKK2mut-MEK5	MEKK3 confirm
Fc1ccc(C(c2nnnn2Cc2ccco2)N2CCN(C3CCCCC3)CC2)cc1 (configuration not stated)	104.0	-2.9	108.0	-1.5	3.0	x	x	x
O=C(O)c1cc(Cl)ccc1-c1ccc(/C=C/c2cc(C(F)(F)F)[nH]c(=O)n2)o1	107.0	1.9	94.0	3.3	-9.0	x	x	x
CCOC(=O)c1c(C)c(C(=O)NCc2ccc3c(c2)OCO3)c(C)n1CC	89.0	-0.8	92.0	-2.8	-2.0	x	x	x
Cc1ccc2nsnc2c1NC(=O)c1cccc([N+](=O)[O-])c1	134.0*	-1.8	110.0	-2.4	1.0	93.0	-3.0	93.0
Cc1cc(NC(=O)CSc2nc(Cc3ccc(O)cc3)c(C)[nH]2)no1	99.0	1.4	96.0	2.2	-2.0	x	x	x
COc1ccc(NC(=O)COc2nsnc2N2CCCCC2)cc1	27.0*[inhibitor]	-2.8	44.0*[inhibitor]	-3.9	-33.0	95.0	-1.0	99.0
CCN1CCN(Cc2ccc(NC(=O)c3ccc(C)c(NC(=O)c4cc(-c5ccc(Br)cc5)n[nH]4)c3)cc2C(F)(F)F)CC1	109.0	x	150.0*	x	75.0*	239.0*	126.0*	109.0
COC(=O)CN(C)C1CC(=O)N(c2ccc(Cl)cc2)C1=O (configuration not stated)	100.0	-2.4	99.0	-1.9	-3.0	x	x	x
CCC(=O)Nc1ccc(N2CCCCC2)c(C(=O)Nc2ccccc2C)c1	98.0	1.5	97.0	-1.3	0.0	x	x	x
CC1CN(CCCCOc2ccc(Cl)c3ccccc23)CC(C)O1 (configuration not stated)	113.0	1.0	162.0*	4.5*	10.0	150.0	22.0	105.0
N#Cc1sc2nc3c(c(-c4cccnc4)c2c1N)CCC3	103.0	-0.3	103.0	-1.8	4.0	x	x	x
COC(C(=O)Nc1ccccc1C(=O)N1CCOCC1)c1ccccc1 (configuration not stated)	103.0	-1.3	108.0	-1.5	7.0	x	x	x
O=C(Nc1ccc(F)cc1)c1cccnc1NCCc1ccccc1	142.0*	-0.2	112.0	-2.4	1.0	100.0	-6.0	103.0
Cc1cc(NS(=O)(=O)c2cccs2)no1	2.0*[inhibitor]	-3.2	2.0*[inhibitor]	-4.4	-18.0	98.0	-1.0	98.0
Cc1cc(C(F)F)nn1CC(=O)NCc1ccccc1F	141.0*	-2.8	107.0	-6.5	3.0	104.0	-3.0	103.0
Cc1ccc(CCN2CC(C(=O)NCCN3CCCCCC3)CC2=O)cc1 (configuration not stated)	107.0	-3.1	161.0*	-3.1	62.0*	151.0	72.0*	108.0
CCOC(=O)Cc1nc2ccccc2[nH]1	109.0	-2.2	106.0	-3.6	6.0	x	x	x
O=C(O/N=C(/c1ccccc1)c1ccncc1)c1cccc(F)c1	110.0	-3.8	93.0	-2.9	-12.0	x	x	x
CCN(CC)c1ccc(/C=C2\CCC(/C=C(\C#N)C(=O)Nc3ccccc3F)=C2N2CCOCC2)cc1	x	-5.0	x	-2.2	x	x	x	x
Cc1cc2nc(-c3ccc(SCC(=O)Nc4ccc(S(=O)(=O)N5CCCC5)cc4)nc3)[nH]c2cc1C	132.0*	-3.7	105.0	-2.8	1.0	94.0	0.0	98.0
Cc1cc(C)n(Cc2ccc(F)cc2)c(=O)c1C#N	107.0	-0.4	108.0	-0.7	6.0	x	x	x
Cc1ccc(CCN2CC(C(=O)NCCCN3CCCCCC3)CC2=O)cc1 (configuration not stated)	95.0	-0.4	138.0*	-2.0	21.0	119.0	5.0	100.0
Cc1cnnc2c1-c1no[n+]([O-])c1CC2	107.0	-1.8	110.0	-4.4	-3.0	x	x	x
COc1ccc(-c2noc(CSc3nc4ccccc4c(=O)n3-c3ccc(C)cc3)n2)cc1	107.0	-1.4	108.0	-3.7	3.0	x	x	x
COc1ccc(C(OC(=O)c2ccco2)C(=O)NC(C)(C)C)cc1 (configuration not stated)	139.0*	-1.8	120.0	-2.7	6.0	98.0	-6.0	101.0
SMILES	MEKK3 PB1 HTS	VIM-2 inh	MEKK2 WT-MEK5	IMP-1 inh	MEKK2mut PB1 HTS	MEKK2wt confirm	MEKK2mut-MEK5	MEKK3 confirm
CC1CCCCN1C(=O)c1cc(-c2ccc3c(c2)OCO3)on1 (configuration not stated)	97.0	1.2	100.0	-0.3	-3.0	x	x	x
CN1CCc2c(sc3c2C(=O)NC(c2ccc(-c4cccc(Cl)c4)o2)N3)C1 (configuration not stated)	82.0	1.9	170.0*	2.0	42.0	127.0	48.0	104.0
CCc1c(C)nc2ncnn2c1N1CCC(C(=O)NCc2cccs2)CC1	3.0*[inhibitor]	-1.4	6.0*[inhibitor]	-2.7	-46.0	93.0	-8.0	93.0
O=C(CSc1ccc2nnc(-c3ccccn3)n2n1)Nc1ccccc1C(F)(F)F	96.0	-0.4	97.0	-1.4	0.0	x	x	x
NC1=NC[C@H](Cc2ccc(O)cc2)N1CCC12CC3CC(CC(C3)C1)C2	108.0	x	138.0*	x	21.0	128.0	8.0	100.0
CC1CN(C(=O)Cn2cc(SCC(=O)N3CCOCC3)c3ccccc32)CC(C)O1 (configuration not stated)	1.0*[inhibitor]	1.0	-2.0*[inhibitor]	-1.0	-15.0	109.0	5.0	110.0
O=C(N/N=C/c1ccccc1)c1ccc(-c2ccccc2)cc1	104.0	-0.8	97.0	-0.2	-1.0	x	x	x
Cc1ccc(C(=O)c2cn(-c3ccc(F)c(Cl)c3)nn2)cc1	104.0	-4.9	102.0	-1.4	-1.0	x	x	x
COc1ccc(NC(=O)C2CCN(S(C)(=O)=O)CC2)cc1Cl	102.0	-1.8	100.0	-3.3	0.0	x	x	x
O=c1c(-c2ccnn2-c2ccc(F)cc2)cnc2n1CCS2	104.0	-4.6	108.0	-3.4	5.0	x	x	x
N#C/C(=C\c1ccc(OCc2ccccc2)cc1)C(N)=O	131.0*	-1.6	114.0	-2.9	1.0	93.0	-2.0	93.0
O=C(O)/C=C/c1coc2ccc(F)cc2c1=O	72.0*[inhibitor]	-2.2	99.0	-1.9	0.0	106.0	12.0	106.0
